MrgX1 ag – agonists of human MrgX1 receptor; 310,000 compounds, 0.44% hits; AID 588627; MrgX1-HEK293 cells, Fluo-4 calcium fluorescence, agonist mode; stronger effect = higher value; Q96LB2; B-score at 10 µM;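 active = calcium response B-score plate-corrected fluorescence ratio at least 3 library SD, with starting fluorescence B-score inside 5 SD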
Target sequence (Q96LB2 whole entry, looked up): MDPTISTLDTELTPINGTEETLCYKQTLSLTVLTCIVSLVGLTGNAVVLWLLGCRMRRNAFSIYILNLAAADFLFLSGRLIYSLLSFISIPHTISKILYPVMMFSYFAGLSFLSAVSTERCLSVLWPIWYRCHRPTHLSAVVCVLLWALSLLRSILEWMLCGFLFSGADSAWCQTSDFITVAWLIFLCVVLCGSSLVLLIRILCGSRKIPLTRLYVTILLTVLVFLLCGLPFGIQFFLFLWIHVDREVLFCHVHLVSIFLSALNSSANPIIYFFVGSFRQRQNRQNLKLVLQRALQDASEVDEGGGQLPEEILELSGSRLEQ
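System – MrgX1-expressing HEK293 cells · Incubation – cells plated overnight, dye loaded 0.5 h 37 °C, 0.5 h room temperature · Technique – kinetic Fluo-4 NW fluorescence of intracellular calcium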
MrgX1 antag – antagonists of human MrgX1 receptor | Q96LB2 | MRGX1-HEK293 calcium flux, Fluo-4, BAM8-22 antagonism; stronger effect = lower value | B-score at 10 µM | 310,000 compounds, 1.3% hits | AID 588676;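 active = calcium-response B-score plate-corrected more than 3 library SD below zero, starting fluorescence within 5 deviations, no agonist response on first addition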;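 note: peak minus trough fluorescence over baseline after final BAM8-22 challenge near maximal dose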
RGS4 inh – inhibitors of human RGS4 | B-score at 10 µM | HEK293 M3R/RGS4 inducible, Fluo-4 calcium flux; stronger effect = higher value; triggered by carbachol at its EC20 | P49798 | AID 463165 | 310,000 compounds, 0.45% hits;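 active = B-score, a plate-corrected calcium signal, over three deviations above library mean, with baseline fluorescence within five deviations of library mean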;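 note: RGS4 expression induced by doxycycline in cells with stable M3 receptor; B-score is computed from the integrated fluorescence ratio over baseline after carbachol; higher B-score means a larger calcium signal and so more RGS4 inhibition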
Target sequence (P49798 whole entry, looked up): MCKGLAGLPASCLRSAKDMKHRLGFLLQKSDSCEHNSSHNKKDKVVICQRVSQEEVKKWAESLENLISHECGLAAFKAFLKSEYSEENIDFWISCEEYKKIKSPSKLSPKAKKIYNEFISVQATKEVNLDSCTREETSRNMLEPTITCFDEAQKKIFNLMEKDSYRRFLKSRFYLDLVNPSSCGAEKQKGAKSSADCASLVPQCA
RGS4 act – RGS4 potentiation or activation; HEK293 M3R/inducible RGS4, carbachol calcium flux Fluo4; stronger effect = lower value; B-score at 10 µM; 310,000 compounds, 0.92% hits;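 active = B-score of the integrated calcium signal more than 4 SD below the library mean, with starting fluorescence not abnormally high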;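 note: negative B-score means reduced calcium response which marks RGS4 activation or potentiation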
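Test system: HEK293 cells with stable M3R and inducible RGS4; also added: carbachol at ECmax as muscarinic agonist stimulus; schedule: dye loading 30 min 37 °C, buffer rest 30 min RT; technique: kinetic calcium fluorescence imaging with Fluo4-AM dye, 2 µM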
MrgX1 PAM – human MrgX1 positive allosteric modulation, primary screen; AID 588675; Q96LB2; MrgX1-HEK293, Fluo-4 calcium flux, FDSS; stronger effect = higher value; B-score at 10 µM; 310,000 compounds, 0.63% hits;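 active = plate-corrected calcium response at least 3 library SD above typical, normal starting fluorescence, not activating the receptor alone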;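 note: compound read alongside a low EC10 to EC30 dose of BAM8-22 agonist; peak minus trough fluorescence over baseline measured at the second addition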
Each line names hits and unclear results; the compound was inactive in the other large screens. This is a sample that favours compounds with a hit; in the whole collection about 3.5% have one here.

CC1=NOC(=O)/C1=C/c1ccc(-c2ccc(Cl)cc2)o1	MrgX1 ag 46 (no result: RGS4 inh, RGS4 act)
COc1ccc(Oc2ccc(/C=C/C(=O)c3ccc(O)cc3)cc2[N+](=O)[O-])cc1	MrgX1 antag -5.4
CC(=O)Nc1ccc(-c2cc(NC(C)=O)n(-c3ccccc3)n2)cc1	none
CN(C)S(=O)(=O)c1ccc(Cl)c(NC(=O)COC(=O)/C=C/c2cnc3ccccc3n2)c1	none
O=C(OCn1nnc2ccccc2c1=O)c1ccc(O)cc1	MrgX1 PAM 12
O=C1COc2ccc(N3C(=O)C=CC3=O)cc2N1	RGS4 inh 5
Cc1nc(NC(=O)c2cccc(Cl)c2)sc1C(=O)N1CCCCC1	none
COC(=O)c1sc(NC(=S)NNC(=O)c2c(Br)c(C)nn2C)c(C(=O)OC)c1C	MrgX1 antag -5.11
C/C(O)=C(/C#N)c1nc2ccccc2[nH]1	none
O=C(NC(=S)Nc1ccccn1)c1cncc(Br)c1	none
COc1cc(OC)c(OC)cc1/C=C1\Oc2cc(OS(C)(=O)=O)ccc2C1=O	MrgX1 antag -7.4
CC1(C)CN(c2cccc(Br)c2)C1=O	none
Cc1ccc(NC(=O)n2ncc3c(C)cccc32)cc1F	none
CC(C)c1ccccc1OCCCCCN1CCOCC1	RGS4 act -7.4
CC1(NC(=O)c2cccc(S(=O)(=O)N3CCN(c4ccc(F)cc4)CC3)c2)CCS(=O)(=O)C1 (stereo not given)	none
O=C(/C=C/c1ccc([N+](=O)[O-])s1)N1CCCC1	MrgX1 antag -4.6
COc1cccc(-n2nnnc2S(C)(=O)=O)c1	MrgX1 ag 47.8
Cc1ccc(S(=O)(=O)N2CCCCC2)cc1NC(=O)Cn1c(=O)cnc2ccccc21	none
CCn1nnc2cc(C(=O)Nc3cc(S(C)(=O)=O)ccc3Cl)ccc21	none
CCOC(=O)[C@@H]1[C@H]2COc3ccc(Br)cc3[C@@H]2N2C(=O)N(c3ccccc3)C(=O)[C@@]12C	none
Cc1ccc(/C=C/C(=O)c2ccc([N+](=O)[O-])o2)cc1	RGS4 inh 9.84
COc1cccc(/C=N/Nc2nc(Nc3ccc([N+](=O)[O-])cc3)nc(N3CCCC3)n2)c1O	RGS4 act -9.22
CCCCC[C@H](O)/C=C/[C@H]1[C@H](O)CC(=O)[C@@H]1CCCCCCC(=O)O	MrgX1 ag 30, RGS4 inh 6.4
Cc1c(OCC(=O)N2C[C@H]3C[C@@H](C2)c2cccc(=O)n2C3)ccc2c3c(c(=O)oc12)CCCC3	RGS4 act -7.1
O=C(O)c1ccc(NCCC2=CCCCC2)c([N+](=O)[O-])c1	none
CCCc1nc2ccc(N)cc2c(=O)n1Cc1ccccc1Cl	none
CC(=O)N1CCN(C(=O)c2ccc(OC3CCN(CCc4ccccc4)CC3)cc2)CC1	none
Cc1cc(C)c2c(=O)n(CC(=O)Nc3cccc(Cl)c3C)sc2n1	MrgX1 PAM 9.5
CCOC(=O)c1cnc2c(C(=O)OC)cccc2c1NCc1cccnc1	RGS4 act -7
O=C(O)c1ccccc1Sc1ncnc2sc3c(c12)CCC3	none
N#CCCN(C(=O)c1ccc2c(=O)n3c(nc2c1)CCCCC3)c1ccccc1	none
CCCCN(C(=O)c1cccc(S(=O)(=O)N2CCN(Cc3ccccc3)CC2)c1)c1ccccc1	MrgX1 antag -4.72
COc1ccc(CCNC(=O)c2cccc(C(=O)NCCc3ccc(OC)cc3)n2)cc1	MrgX1 antag -4.8
COC(=O)C1=C(C)NC(=O)/C1=C\c1cc(C)n(-c2ccccc2F)c1C	MrgX1 antag -5.5
S=C(Nc1cccc(Cl)c1)Nc1ccccc1Oc1ccccc1	MrgX1 antag -5.83
O=C(O)c1ccccc1N/N=C/c1cc(Br)cc(Br)c1O	MrgX1 antag -6.4
COCCNc1oc(/C=C/c2ccccc2OC)nc1S(=O)(=O)c1ccccc1	MrgX1 PAM 6.9
CN(C(=O)/C=C/c1ccc2c(c1)OCO2)c1ccccc1	MrgX1 PAM 9.1
COc1cccc(O)c1CN1CCCC(C(=O)c2cccc(C(F)(F)F)c2)C1 (stereo not given)	RGS4 act -7.5
Cc1ccc(C)c(OCCC(=O)OCC(=O)Nc2ccc(N3CCOCC3)cc2)c1	none
O=C(CNC(=O)c1ccccc1)N=Nc1c(O)[nH]c2ccc(Br)cc12	none
CC(=O)c1ccc(-c2ccc(C(=O)NC3CC(C)(C)NC(C)(C)C3)o2)cc1	none
COc1ccc(C(=O)N/C(N)=N/c2nc3ccccc3o2)cc1	none
COC(=O)C(CC(=O)c1ccc(Br)cc1)n1ccnc1 (stereo not given)	RGS4 inh 6.64 (no result: MrgX1 ag, MrgX1 antag, MrgX1 PAM)
O=C(NC(Cc1ccccc1)C(=O)N1CCCCC1)c1ccccc1 (stereo not given)	none
O=C(Nc1cccc(C(=O)N2CCOCC2)c1)c1ccccc1Cl	none
Cc1cc(C)c(C)c(OCC(=O)O/N=C(\N)c2ccncc2)c1	MrgX1 PAM 9.8
CCC(=O)Nc1cccc(C(=O)/C=C/c2ccccc2)c1	MrgX1 ag 35.4
Cc1[nH]n(-c2ccccc2)c(=O)c1C(c1ccccc1[N+](=O)[O-])C(C#N)C#N (stereo not given)	MrgX1 ag 36
CCOC(=O)C1(CCCc2ccccc2)CCN(S(=O)(=O)N(C)C)CC1	none
Cc1ccc(C(=O)NC(=S)NNC(=O)COc2ccc([N+](=O)[O-])cc2)cc1	MrgX1 PAM 6.9
N#C/C(=C\C=C\c1ccccc1[N+](=O)[O-])C(=O)NC1CCCCC1	MrgX1 PAM 13.7
Cc1c(C(=O)NC2CCCc3ccccc32)cccc1[N+](=O)[O-] (stereo not given)	none
CC1CCCN(C(=O)CCNS(=O)(=O)c2ccc3c(c2)c(=O)n(C)c(=O)n3C)C1 (stereo not given)	none
COC(=O)c1sccc1N/N=C/c1cccc(Oc2ccccc2)c1	none
Cc1nc2ccccc2c(=O)n1CCN1CCOCC1	RGS4 act -7.4
CC(=O)Nc1ccc(/C=N\NC(=O)CNS(=O)(=O)c2ccc([N+](=O)[O-])cc2)cc1	none
CSc1nc(NCC(C)C)c2c3c(sc2n1)CN(C)CC3	RGS4 act -7.36
CC(=O)C1=C(O)C(=O)N(c2ccc(Br)cn2)C1c1ccc(Br)cc1 (stereo not given)	none
Cc1ccc(CNC(=O)c2ccc(N3CCC4(CC3)CC(c3ccccc3)=NO4)c(N)c2)cc1	none
C=CCN1C(c2cccc(C(F)(F)F)c2)=CS/C1=C(/C#N)c1nnc(N2CCOCC2)n1-c1ccccc1	MrgX1 ag 45
Cc1ccc(S(=O)(=O)N2CCC(C(=O)OC(C)C(=O)NCc3ccccc3)CC2)cc1C (stereo not given)	none
CCOc1cc(/C=C2/NC(=O)NC2=O)cc([N+](=O)[O-])c1O	MrgX1 antag -7.7
Cc1ccc(S(=O)(=O)N2CCN(C)CC2)cc1[N+](=O)[O-]	MrgX1 antag -4.9
CCN1CCN(CCNC(=O)c2ccc(/C=C3/Sc4ccccc4N(Cc4ccccc4C)C3=O)cc2)CC1	RGS4 act -8.4 (no result: MrgX1 ag, MrgX1 antag, MrgX1 PAM)
